pKi: −log10 of the molar value. ≈ marks a conversion by molar mass, not a printed value. Calls of active or inactive are those of the source. The rule behind the calls is not given here.
How the values were obtained:
[1] = Aqueous solubility at pH 6.5; format: physicochemical
Cannabinoid receptor 1 [2] = target: T1, Cannabinoid receptor 1 (Homo sapiens, UniProt P21554); assay: Binding affinity to human CB1 receptor
[3] = AUC(0 to 4 hrs) in Sprague-Dawley rat at 10 mg/kg, po; format: ADME, organism-based; set-up: time < 4 hr, dose 10 mg/kg, route oral; settings: plasma
In short: (§1)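 Oral PK in male Sprague-Dawley rats dosed at 10 mg/kg. Plasma sampled over 0–4 h for AUC(0–4h) and Tmax. Brain and plasma concentrations were taken at 4 h to give the brain/plasma ratio. Values are averages of n = 2 rats.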

Cannabinoid receptor 1 [4] = target: Cannabinoid receptor 1 (Rattus norvegicus, UniProt P20272); assay: Binding affinity to rat CB1 receptor
Rattus norvegicus [5] = assay: Change in food intake in Sprague-Dawley rat at 10 mg/kg, po; format: functional, organism-based; set-up: dose 10 mg/kg
In short: (§2)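 Ad libitum-fed rats trained to operate a lever to obtain food were dosed orally at 10 or 30 mg/kg. Cumulative food intake was measured at 4 h versus vehicle-treated controls, with significance testing (p < 0.05).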

[6] = Average Tmax in Sprague-Dawley rat at 10 mg/kg, po; format: ADME, organism-based; set-up: dose 10 mg/kg, route oral; settings: in vivo; in short: as §1
[7] = Ratio of drug level in brain to plasma in Sprague-Dawley rat at 10 mg/kg, po after 4 hrs; format: ADME, organism-based; set-up: dose 10 mg/kg, route oral; settings: read-out: BPR; in short: as §1
Rattus norvegicus [8] = assay: Reduction in feeding in food deprived Sprague-Dawley rat feeding model at 10 mg/kg, po after 2 hrs; format: functional; set-up: scale not given: the % may be the effect or the level left
In short: (§3)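 Rats were fasted and then dosed orally at 10 mg/kg. Food was reintroduced 30 min after dosing, and refeeding was quantified versus vehicle-treated animals at 2, 4 and 24 h post-dose. Locomotor activity was also monitored.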

Rattus norvegicus [9] = assay: Change in food intake in Sprague-Dawley rat at 30 mg/kg, po after 4 hrs; format: functional; in short: as §2
[10] = Drug level in Sprague-Dawley rat brain at 10 mg/kg, po after 4 hrs; format: ADME, organism-based; set-up: dose 10 mg/kg, route oral; settings: read-out: Drug uptake; in short: as §1
Rattus norvegicus [11] = assay: Reduction in feeding in food deprived Sprague-Dawley rat feeding model at 10 mg/kg, po after 24 hrs; format: functional; set-up: scale not given: the % may be the effect or the level left; in short: as §3
Rattus norvegicus [12] = assay: Reduction in feeding in food deprived Sprague-Dawley rat feeding model at 10 mg/kg, po after 4 hrs; format: functional; set-up: scale not given: the % may be the effect or the level left; in short: as §3
Cannabinoid receptor 1 [13] = target: T1, Cannabinoid receptor 1; assay: Binding affinity to human CB1 receptor at 13 uM
[14] = Ratio of drug level in brain to plasma in Sprague-Dawley rat at 30 mg/kg, po after 4 hrs; format: ADME, organism-based; set-up: dose 30 mg/kg, route oral; settings: read-out: Drug uptake
In short: (§4)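 Male Sprague–Dawley rats dosed orally at 30 mg/kg as a suspension in 0.5% Methocel/1% Tween 80/water. Plasma and brain levels measured, with brain concentration and brain/plasma ratio taken at 4 h. AUC covers 0–4 h. Values are averages of n = 2 rats.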

[15] = Drug level in Sprague-Dawley rat brain at 30 mg/kg, po after 4 hrs; format: ADME, organism-based; set-up: dose 30 mg/kg, route oral; settings: read-out: Drug uptake; in short: as §4
[16] = AUC(0 to 4 hrs) in Sprague-Dawley rat at 30 mg/kg, po; format: ADME, organism-based; set-up: time < 4 hr, dose 30 mg/kg, route oral; settings: plasma; in short: as §4
[17] = Average Tmax in Sprague-Dawley rat at 30 mg/kg, po; format: ADME, organism-based; set-up: dose 30 mg/kg, route oral; settings: in vivo; in short: as §4

T1 sequence (P21554 whole entry): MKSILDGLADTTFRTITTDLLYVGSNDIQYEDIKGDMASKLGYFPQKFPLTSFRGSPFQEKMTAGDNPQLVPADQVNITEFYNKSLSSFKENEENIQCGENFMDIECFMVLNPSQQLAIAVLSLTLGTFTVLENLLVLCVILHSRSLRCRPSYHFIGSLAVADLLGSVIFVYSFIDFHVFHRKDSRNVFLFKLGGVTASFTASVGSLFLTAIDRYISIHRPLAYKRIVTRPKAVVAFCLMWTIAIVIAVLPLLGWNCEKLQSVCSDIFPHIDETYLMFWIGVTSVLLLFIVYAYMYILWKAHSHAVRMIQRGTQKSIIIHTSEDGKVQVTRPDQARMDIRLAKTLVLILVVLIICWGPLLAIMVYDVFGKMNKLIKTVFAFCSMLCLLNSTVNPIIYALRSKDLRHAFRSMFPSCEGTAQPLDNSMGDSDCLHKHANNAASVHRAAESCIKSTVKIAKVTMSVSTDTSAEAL
Cannabinoid receptor 1 (Rattus norvegicus, UniProt P20272), sequence (P20272 whole entry): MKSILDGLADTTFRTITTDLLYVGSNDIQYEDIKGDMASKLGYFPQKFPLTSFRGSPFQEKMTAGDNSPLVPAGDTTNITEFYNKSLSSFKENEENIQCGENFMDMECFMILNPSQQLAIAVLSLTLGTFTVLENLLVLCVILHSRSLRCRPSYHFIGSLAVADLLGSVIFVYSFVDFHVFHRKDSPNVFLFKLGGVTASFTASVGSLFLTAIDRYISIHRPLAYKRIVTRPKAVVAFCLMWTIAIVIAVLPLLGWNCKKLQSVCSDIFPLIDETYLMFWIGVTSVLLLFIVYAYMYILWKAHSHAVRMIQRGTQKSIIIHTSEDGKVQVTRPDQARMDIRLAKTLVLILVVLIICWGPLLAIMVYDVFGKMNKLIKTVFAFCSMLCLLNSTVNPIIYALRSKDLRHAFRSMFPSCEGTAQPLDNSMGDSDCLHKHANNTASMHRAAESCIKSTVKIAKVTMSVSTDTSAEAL

CC(C)C[C@@H](COP(=O)(O)O)NC(=O)c1cnc(-c2ccc(Cl)cc2)c(-c2ccc(Cl)cc2)n1
solubility [1]: 0.43 mg/mL (≈ 820 µM)

Cc1ccc(-c2ncc(C(=O)N[C@@H](CC(C)C)C(N)=O)nc2-c2ccc(C)cc2)cc1
pKi (Cannabinoid receptor 1 [2]): 6.98

Cc1ccc(-c2ncc(C(=O)NN3CCCCC3)nc2-c2ccc(C)cc2)cc1
pKi (Cannabinoid receptor 1 [2]): 7.28

Cc1ccc(-c2ncc(C(=O)N[C@H](CO)C(C)C)nc2-c2ccc(C)cc2)cc1
pKi (Cannabinoid receptor 1 [2]): 6.63

Cc1ccc(-c2ncc(C(=O)N(C)Cc3ccccc3)nc2-c2ccc(C)cc2)cc1
pKi (Cannabinoid receptor 1 [2]): 6.96

Cc1ccc(-c2ncc(C(=O)NCC3CCCCC3)nc2-c2ccc(C)cc2)cc1
pKi (Cannabinoid receptor 1 [2]): 7.23

Cc1ccc(-c2ncc(C(=O)N[C@H](CO)CC(C)C)nc2-c2ccc(C)cc2)cc1
AUC(0-t) at 4 h [3]: 541 nM·h | pKi (Cannabinoid receptor 1 [4]): 7.46 | Activity (Rattus norvegicus [5]): inactive | Tmax [6]: 1 h | Kp at 4 h [7]: 3 | pKi (Cannabinoid receptor 1 [2]): 7.35 | Activity (Rattus norvegicus [8]): 37% | Activity (Rattus norvegicus [9]): 34% | concentration at 4 h [10]: 0.306 µM | Activity (Rattus norvegicus [11]): 16% | Activity (Rattus norvegicus [12]): 32%

Cc1ccc(-c2ncc(C(=O)NC3CCNC3=O)nc2-c2ccc(C)cc2)cc1 (configuration not stated)
inhibition (Cannabinoid receptor 1 [13]): 46%

Cc1ccc(-c2ncc(C(=O)NCCOc3ccccc3)nc2-c2ccc(C)cc2)cc1
pKi (Cannabinoid receptor 1 [2]): 6.20

CCNC(=O)c1cnc(-c2ccc(C)cc2)c(-c2ccc(C)cc2)n1
pKi (Cannabinoid receptor 1 [2]): 5.62

Cc1ccc(-c2ncc(C(=O)N[C@@H]3CCCC[C@H]3CO)nc2-c2ccc(C)cc2)cc1
pKi (Cannabinoid receptor 1 [2]): 7.30

Cc1ccc(-c2ncc(C(=O)NCCCN(C)c3ccccc3)nc2-c2ccc(C)cc2)cc1
pKi (Cannabinoid receptor 1 [2]): 7.60

Cc1ccc(-c2ncc(C(=O)NCCCc3ccccc3)nc2-c2ccc(C)cc2)cc1
Kp at 4 h [14]: 0.4 | pKi (Cannabinoid receptor 1 [4]): 7.10 | concentration at 4 h [15]: 0.034 µM | AUC(0-t) at 4 h [16]: 256 nM·h | pKi (Cannabinoid receptor 1 [2]): 7.74 | Tmax [17]: 2 h

Cc1ccc(-c2ncc(C(=O)N3CCNC(=O)C3)nc2-c2ccc(C)cc2)cc1
inhibition (Cannabinoid receptor 1 [13]): 29%

Cc1ccc(-c2ncc(C(=O)Nc3ccccc3)nc2-c2ccc(C)cc2)cc1
pKi (Cannabinoid receptor 1 [2]): 6.29

Cc1ccc(-c2ncc(C(=O)N3CCC(O)CC3)nc2-c2ccc(C)cc2)cc1
inhibition (Cannabinoid receptor 1 [13]): 38%

Cc1ccc(-c2ncc(C(=O)N[C@@H](C(N)=O)c3ccccc3)nc2-c2ccc(C)cc2)cc1
pKi (Cannabinoid receptor 1 [2]): 6.62

Cc1ccc(-c2ncc(C(=O)NC(C)C)nc2-c2ccc(C)cc2)cc1
pKi (Cannabinoid receptor 1 [2]): 6.18

Cc1ccc(-c2ncc(C(=O)N[C@@H]3CCCC[C@@H]3CO)nc2-c2ccc(C)cc2)cc1
pKi (Cannabinoid receptor 1 [2]): 6.78

CC(C)C[C@@H](CO)NC(=O)c1cnc(-c2ccc(Cl)cc2)c(-c2ccc(Cl)cc2)n1
AUC(0-t) at 4 h [3]: 736 nM·h | pKi (Cannabinoid receptor 1 [4]): 7.52 | Tmax [6]: 1 h | Kp at 4 h [7]: 3.1 | pKi (Cannabinoid receptor 1 [2]): 7.85 | concentration at 4 h [10]: 0.491 µM

Cc1ccc(-c2ncc(C(=O)NCCO)nc2-c2ccc(C)cc2)cc1
pKi (Cannabinoid receptor 1 [2]): 5.07

Cc1ccc(-c2ncc(C(=O)NCC3CC3)nc2-c2ccc(C)cc2)cc1
pKi (Cannabinoid receptor 1 [2]): 6.75

Cc1ccc(-c2ncc(C(=O)NC(C)COc3c(C)cccc3C)nc2-c2ccc(C)cc2)cc1 (configuration not stated)
pKi (Cannabinoid receptor 1 [2]): 7.41

Cc1ccc(-c2ncc(C(=O)N[C@@H](CO)CC(C)C)nc2-c2ccc(C)cc2)cc1
pKi (Cannabinoid receptor 1 [2]): 6.34

CNC(=O)c1cnc(-c2ccc(C)cc2)c(-c2ccc(C)cc2)n1
pKi (Cannabinoid receptor 1 [2]): 5.41

CCC(COCc1ccccc1)NC(=O)c1cnc(-c2ccc(C)cc2)c(-c2ccc(C)cc2)n1 (configuration not stated)
pKi (Cannabinoid receptor 1 [2]): 6.69

Cc1ccc(-c2ncc(C(=O)NC3Cc4ccccc4C3O)nc2-c2ccc(C)cc2)cc1 (configuration not stated)
pKi (Cannabinoid receptor 1 [2]): 7.48

Cc1ccc(-c2ncc(C(=O)N[C@H]3CC[C@H](O)CC3)nc2-c2ccc(C)cc2)cc1
inhibition (Cannabinoid receptor 1 [13]): 54%

Cc1ccc(-c2ncc(C(=O)N[C@@H](CO)C(C)C)nc2-c2ccc(C)cc2)cc1
pKi (Cannabinoid receptor 1 [2]): 6.50

CCCC(CO)NC(=O)c1cnc(-c2ccc(C)cc2)c(-c2ccc(C)cc2)n1 (configuration not stated)
pKi (Cannabinoid receptor 1 [2]): 6.80

Cc1ccc(-c2ncc(C(=O)NC(C)CCc3ccccc3)nc2-c2ccc(C)cc2)cc1 (configuration not stated)
pKi (Cannabinoid receptor 1 [2]): 8.30

Cc1ccc(-c2ncc(C(=O)N[C@@H]3CCCC[C@@H]3O)nc2-c2ccc(C)cc2)cc1
pKi (Cannabinoid receptor 1 [2]): 6.52
